What was measured:
[1] = melting temperature; fluorescence melt of hairpins on a sequencing array, two-state fit, raised by 9.35 °C to match UV melts; details: sodium 0.088 M
In short: (§1)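 Melting temperature and folding enthalpy were obtained by bootstrapped two-state fitting. Fits used Cy3 fluorescence of library hairpins with annealed Cy3 and quencher oligos on a sequenced MiSeq flow cell, imaged in 50 mM Na-HEPES pH 8.0, 25 mM NaCl in 2.5 °C steps up to 60 °C and normalised to pre-quench Cy3 and control constructs. Four replicates were combined by inverse-variance weighting, and fitted temperatures were raised by 9.35 °C to match UV melts.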

[2] = folding enthalpy; higher = less favourable; fluorescence melt of hairpins on a sequencing array, two-state fit; details: sodium 0.088 M
In short: as §1

Row | Sequence | Tm [1] | folding enthalpy [2]
1 | GAGGGCGAAAGCCGGCTC ((((((....)))..))) | 51 °C | -12.1 kcal/mol
2 | GGCGTCCGAAAGGAGGCC (((.(((....))).))) | 69.1 °C | -27 kcal/mol
3 | GATCCACGCATGGATC ((((((....)))))) | 52.8 °C | -32.1 kcal/mol
4 | GTGGTTGCGAAAGCACAC (((..(((....)))))) | 42.7 °C | -15.6 kcal/mol
5 | GAGGACCGAAAGGTGCTC (((.(((....))).))) | 60.4 °C | -32.2 kcal/mol
6 | GATCAACGTCTTGATC ((((((....)))))) | 42.6 °C | -30.9 kcal/mol
7 | GGCATCCGAAAGGAGGCC (((.(((....))).))) | 69.3 °C | -38.2 kcal/mol
8 | GCATACGCGAAAGCGTGC (((..(((....)))))) | 48.7 °C | -10.8 kcal/mol
9 | GCATTGCGAAAGCGACGC ((.(.((....)).).)) | 49.3 °C | -16.6 kcal/mol
10 | GCGGTTTGCCGC ((((....)))) | 60.6 °C | -41.2 kcal/mol
11 | CGGTGCCGGAAACGGCCG (((..(((....)))))) | 47.5 °C | -9.28 kcal/mol
12 | GATCGTATGCACGATC ((((((....)))))) | 54.5 °C | -26.1 kcal/mol
13 | GGGTTGACGAAAGTCCCC (((..(((....)))))) | 42.5 °C | -20.6 kcal/mol
14 | GATCTAGCACTAGATC ((((((....)))))) | 47.1 °C | -43.9 kcal/mol
15 | GCGGCGCACCGC ((((....)))) | 59.7 °C | -14.2 kcal/mol
16 | GTGAATGGAAACACTCAC ((((.((....)).)))) | 34.4 °C | -24.6 kcal/mol
17 | GTTTGGGGAAACTCGAAC (((.(.(....).).))) | 30.8 °C | -17.6 kcal/mol
18 | CATACGAAAGTATG (((((....))))) | 50.4 °C | -25.1 kcal/mol
19 | GATCGGTCGCCCGATC ((((((....)))))) | 57.4 °C | -54.5 kcal/mol
20 | GTCAGTGGAAACATTGAC ((((.((....)).)))) | 45.3 °C | -29.2 kcal/mol
21 | GTGGTCGAAAGACGACAC ((((((....)))..))) | 47.2 °C | -15.4 kcal/mol
22 | GCCGAGCCGAAAGGCGGC (((..(((....)))))) | 68.7 °C | -12.7 kcal/mol
23 | GTCGCCGAAAGGCTAGAC ((((((....)))..))) | 47.1 °C | -16.8 kcal/mol

Row | Sequence | Tm [1] | folding enthalpy [2]
24 | GTTCGACCGAAAGGTAAC (((..(((....)))))) | 27.3 °C | -10.9 kcal/mol
25 | GATCATCTAAATGATC ((((((....)))))) | 47.4 °C | -35.9 kcal/mol
26 | GGCATAGAAATATGCC ((((((....)))))) | 55.4 °C | -42.2 kcal/mol
27 | GGTTAAGGAAACTTAACC (((((((....))))))) | 52.7 °C | -38.5 kcal/mol
28 | GAGTAGCCGAAAGGCCTC (((..(((....)))))) | 38.4 °C | -10.7 kcal/mol
29 | GATCCGTGTCCGGATC ((((((....)))))) | 57.5 °C | -34 kcal/mol
30 | GATCTGGGCGCAGATC ((((((....)))))) | 53.5 °C | -37.7 kcal/mol
31 | GTGCACGGAAACGTGCGC (.(((((....))))).) | 63.9 °C | -14.7 kcal/mol
32 | GATCAGACTCTGATC ((((((...)))))) | 47.1 °C | -35 kcal/mol
33 | GTGACAGGAAACTGTCGC (.(((((....))))).) | 53.9 °C | -30.2 kcal/mol
34 | GATCAGGCTCCTGATC ((((((....)))))) | 52.5 °C | -42.8 kcal/mol
35 | GGAACAGAAATGTTCC ((((((....)))))) | 54.9 °C | -39 kcal/mol
36 | GAAAGCGCGAAAGCGTTC (((..(((....)))))) | 28.3 °C | -7.58 kcal/mol
37 | GGCAAAGGAAACTTCGCC (((.(((....))).))) | 41 °C | -29.7 kcal/mol
38 | GGATGTCGAAAGACCTCC (((.(((....))).))) | 46.5 °C | -29 kcal/mol
39 | GATCGAAGAGTCGATC ((((((....)))))) | 47.5 °C | -31.6 kcal/mol
40 | GCTTGGCGAAAGCTAGGC ((.(.((....)).).)) | 44.6 °C | -17 kcal/mol
41 | GCAGGGCGAAAGCACGGC ((.(.((....)).).)) | 65 °C | -33.9 kcal/mol
42 | GCATCCGGAAACGGACAC (..((((....))))..) | 21.6 °C | -12.7 kcal/mol
43 | GCGTCCTCACGC ((((....)))) | 50.9 °C | -24.3 kcal/mol
44 | GATCACGCCGGTGATC ((((((....)))))) | 60.7 °C | -38.7 kcal/mol
45 | GTCGATCCGAAAGGAGAC (((..(((....)))))) | 40 °C | -22.7 kcal/mol
46 | GTGGAGGAAACTCCAC ((((((....)))))) | 60.1 °C | -35.2 kcal/mol

Row | Sequence | Tm [1] | folding enthalpy [2]
47 | GGAGTCCGAAAGGAATCC (((.(((....))).))) | 56.4 °C | -41.5 kcal/mol
48 | GTGTGGGGAAACTCGCAC (((.(.(....).).))) | 42.8 °C | -29.9 kcal/mol
49 | GTTGTCGGAAACGACGAC ((.((((....)))).)) | 55.1 °C | -24.8 kcal/mol
50 | GATCACGGCCGTGATC ((((((....)))))) | 66.3 °C | -49.1 kcal/mol
51 | CGAATCCGGAAACGGTCG (((..(((....)))))) | 33.6 °C | -11.9 kcal/mol
52 | GCCGTACGAAAGTAGGGC (((.(((....))).))) | 60.1 °C | -40.8 kcal/mol
53 | CGAGCGGAAACGCCCTCG ((((((....)))..))) | 35.9 °C | -12.8 kcal/mol
54 | GAATGGCGAAAGCCGTTC (((.(((....))).))) | 58.1 °C | -22.4 kcal/mol
55 | GCCTTCGAAAGAACGGGC ((((((....)))..))) | 41 °C | -23 kcal/mol
56 | GTTTCGGGAAACCGGAAC (((.(((....))).))) | 49.6 °C | -35.2 kcal/mol
57 | CGGTTCGGAAACGACCG (((.(((....)))))) | 50.6 °C | -35.6 kcal/mol
58 | GTGCAGGGAAACCCGCAC ((((.((....)).)))) | 54.9 °C | -42.2 kcal/mol
59 | GAGTTCGGAAACGAGCTC (((.(((....))).))) | 51.7 °C | -31.3 kcal/mol
60 | GGCATGAAAATGCC (((((....))))) | 62.8 °C | -26 kcal/mol
61 | GGGTTCGAAAGAAACCC ((((((....))).))) | 54.4 °C | -34.7 kcal/mol
62 | GATTACGAAAGTAAAATC ((((((....)))..))) | 28.5 °C | -17.6 kcal/mol
63 | GATCGGCGAAAGCCTATC (((.(((....))).))) | 39.9 °C | -19.2 kcal/mol
64 | GATGGGCGAAAGCCTATC (((.(((....))).))) | 53.9 °C | -22.3 kcal/mol
65 | GCGGAGCCGAAAGGCCGC (((..(((....)))))) | 61.1 °C | -18.8 kcal/mol
66 | GAGGGCGGAAACACCCTC (((((.(....).))))) | 49.6 °C | -33.7 kcal/mol
67 | GGCCTTTCGAAAGAAGCC (((..(((....)))))) | 37.2 °C | -29.9 kcal/mol
68 | GGCACCCGAAAGGGGCC (((.(((....)))))) | 67.1 °C | -20.9 kcal/mol
69 | GGGTGCGAAAGCAAACCC ((((((....)))..))) | 55.9 °C | -29.3 kcal/mol

Row | Sequence | Tm [1] | folding enthalpy [2]
70 | GTCGACGAAAGTCGGGAC ((((((....)))..))) | 39.1 °C | -10.5 kcal/mol
71 | GGTGAACGAAAGTTAACC (((.(((....))).))) | 49.2 °C | -34.1 kcal/mol
72 | GCGGTACCGAAAGGTCGC (((..(((....)))))) | 55.4 °C | -26.3 kcal/mol
73 | GATCGAATTTCGATC ((((((...)))))) | 51.5 °C | -46.1 kcal/mol
74 | GCAGAGCGAAAGCACAGC ((.(.((....)).).)) | 42.9 °C | -15.6 kcal/mol
75 | GACAGGAAACTGTC (((((....))))) | 51.6 °C | -31.3 kcal/mol
76 | GAACCCGAAAGGGGTTTC ((((((....)))..))) | 46.9 °C | -11.6 kcal/mol
77 | GATCCGTCATCGGATC ((((((....)))))) | 59.3 °C | -39 kcal/mol
78 | GATCGTTTACACGATC ((((((....)))))) | 53.8 °C | -45.4 kcal/mol
79 | GCTATCCGAAAGGAGAGC (((.(((....))).))) | 58.6 °C | -38.9 kcal/mol
80 | GTCAACCGAAAGGTCGAC (((.(((....))).))) | 50.9 °C | -35.1 kcal/mol
81 | GATAGTGGAAACGCTATC (((((.(....).))))) | 42.9 °C | -25.7 kcal/mol
82 | GCCCAAGGAAACTTGAGC ((.((((....)))).)) | 37.7 °C | -25.1 kcal/mol
83 | GGGGCTGGAAACAGCCTC (.(((((....))))).) | 59.8 °C | -14.4 kcal/mol
84 | GGTCGGGGAAACCCAACC (((.(((....))).))) | 44.9 °C | -27 kcal/mol
85 | GGTTCTGGAAACAGAGCC ((.((((....)))).)) | 50.6 °C | -30.5 kcal/mol
86 | GATCCGGCTGCGGATC ((((((....)))))) | 61 °C | -38.4 kcal/mol
87 | GACCTGGGAAACTGGGTC ((((..(....)..)))) | 44.4 °C | -25 kcal/mol
88 | GTCCGCGAAAGCGTCGAC ((((((....)))..))) | 37.2 °C | -13.3 kcal/mol
89 | GCGTCCCGAAAGGGTCGC (((.(((....))).))) | 67.8 °C | -36.9 kcal/mol
90 | GCTCTTGCGAAAGCAAGC (((..(((....)))))) | 36.2 °C | -8.63 kcal/mol
91 | TGACAGAAATGTCA (((((....))))) | 42.1 °C | -20.1 kcal/mol
92 | GATCTGCTAACAGATC ((((((....)))))) | 50.4 °C | -37.1 kcal/mol

Reference: the array DNA melting data of Ke et al. (doi:10.1101/2024.01.08.574731)
